Source: PubChem BioAssay
UPR CHOP act: apoptotic UPR (CHOP) activation; 0.34% of 330,000 active; activation, % at 10 µM; CHO-CHOP luciferase reporter, luminescence; percent of tunicamycin response over DMSO baseline;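 active means at 10 µM dose, activation of 40% or more, normalized to positive control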
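Dosing – one dose, 10 µM in 0.5% DMSO · System – CHO-CHOP cells, stable luciferase reporter of PERK-eIF2a-CHOP signalling · Input – 500 cells/well · Control set – tunicamycin 10 µg/mL final as positive, DMSO-only wells as negative · Timing – 6 h compound treatment, 37 °C · Measure – % activation vs tunicamycin · Technique – luminescence read with Steady-Glo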
Jurkat NFkB inh: lowers PMA/ionomycin-induced NF-kB signal in Jurkat cells; PMA/ionomycin-induced NF-kB luciferase reporter, luminescence; inhibition, % at 4 µM; 0.53% of 330,000 active; in the data active means inhibition above about 50%
697 NFkB inh: lowers PMA/ionomycin-induced NF-kB signal in 697 B cells; 0.33% of 330,000 active; 697 B-cell NF-kB luciferase reporter, 16 h; inhibition, % at 4 µM; in the data active means inhibition above about 35%
XBP1 UPR activ: activators of adaptive arm of unfolded protein response (XBP1); AID 463104; activation, % at 20 µM; CHO-XBP1 luciferase reporter, IRE1-XBP1 UPR activation, luminescence; percent of tunicamycin response, DMSO as zero; 0.33% of 330,000 active;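 active means versus positive control, 20 µM dose yields 30% or more activation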
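Material – CHO cell line with stable XBP1 luciferase reporter · Buffer or medium – F12 plus 10% FBS · Compound – single point, 20 µM final compound, 1% DMSO · Schedule – 16-18 h cell attachment at 37 °C, then 6 h compound exposure · Signal – Steady-Glo luminescence read · Benchmarks – high control tunicamycin 10 µg/mL final, low control DMSO vehicle only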
CHOP inhibitor: blocks CHOP induction under ER stress; inhibition, % at 10 µM; 3.8% of 220,000 active; CHO-K1 CHOP-promoter luciferase, tunicamycin-induced, 15-18 h; AID 2732;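 active means compounds that reduced the stress-induced luciferase reporter signal by more than about 70% of percent inhibition, limit read from the data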
A number is an active result. This excerpt belongs to a sample that is enriched for hits.

For COC(=O)C/C=C/N(Cc1ccccc1OC)S(=O)(=O)CCl the results were UPR CHOP act inactive, 697 NFkB inh inactive and XBP1 UPR activ inactive.
Screening CCc1ccc(/C=C/C(=O)C2C(=O)c3ccccc3C2=O)cc1 returned UPR CHOP act inactive, Jurkat NFkB inh inactive, 697 NFkB inh inactive, XBP1 UPR activ inactive and CHOP inhibitor 90.2.
Screening C[C@@]12C(=O)Nc3cc(Cl)ccc3C(=O)N1[C@H]1c3cc(Br)ccc3OC[C@@H]1[C@@H]2c1ccccc1 returned UPR CHOP act inactive, Jurkat NFkB inh inactive, 697 NFkB inh inactive and XBP1 UPR activ inactive.
CN(C(=O)Nc1ccc(Cl)cc1Cl)[C@H]1c2cc(Br)ccc2OC[C@H]1CO was read as UPR CHOP act inactive, Jurkat NFkB inh inactive, 697 NFkB inh inactive, XBP1 UPR activ inactive and CHOP inhibitor 89.
C=CCn1cnnc1SCC(=O)Nc1cccnc1Cl was read as UPR CHOP act inactive, Jurkat NFkB inh inactive, 697 NFkB inh inactive and XBP1 UPR activ inactive.
Screening O=C(Nc1cc(C(F)(F)F)ccc1N1CCOCC1)c1cccc(F)c1 returned UPR CHOP act inactive, Jurkat NFkB inh inactive, 697 NFkB inh inactive, XBP1 UPR activ inactive and CHOP inhibitor 76.
For COc1ccc(-c2nc(C#N)c(NCCc3ccccc3)o2)cc1 the results were UPR CHOP act inactive, Jurkat NFkB inh inactive, 697 NFkB inh inactive, XBP1 UPR activ inactive and CHOP inhibitor 90.
`O=C(CCN1C(=O)/C(=C/c2ccc(F)cc2)SC1=S)NNC(=O)c1ccncc1` gave UPR CHOP act inactive, Jurkat NFkB inh inactive, 697 NFkB inh inactive, XBP1 UPR activ inactive and CHOP inhibitor inactive.
Screening Cn1c(SCC(=O)c2ccc3c(c2)NC(=O)CO3)nc2ccccc21 returned UPR CHOP act inactive, Jurkat NFkB inh inactive, 697 NFkB inh inactive, XBP1 UPR activ inactive and CHOP inhibitor 86.
For CCc1ccc(OCC(=O)NC(=S)Nc2cccc(CO)c2)c(Br)c1 the results were UPR CHOP act inactive, Jurkat NFkB inh inactive, 697 NFkB inh inactive, XBP1 UPR activ inactive and CHOP inhibitor 83.
`CCCn1c(CN(Cc2ccccc2)Cc2ccccc2)nc2c1c(=O)n(C)c(=O)n2C` gave UPR CHOP act inactive, Jurkat NFkB inh inactive, 697 NFkB inh inactive, XBP1 UPR activ inactive and CHOP inhibitor 92.4.
Screening Cn1ccnc1/C(=N\NC(=O)c1ccccc1)c1cccc([N+](=O)[O-])c1 returned UPR CHOP act inactive, Jurkat NFkB inh inactive, 697 NFkB inh inactive, XBP1 UPR activ inactive and CHOP inhibitor inactive.
For COc1ccc(-c2nc(CSCC(=O)N3CCN(c4cccc(C)c4)C(C)C3)c(C)o2)cc1OC (stereo not given) the results were UPR CHOP act inactive, Jurkat NFkB inh inactive, 697 NFkB inh inactive, XBP1 UPR activ inactive and CHOP inhibitor 76.4.
Screening CC(/C=C/c1ccccc1)=N/NC(=O)Cn1nnc(N)n1 returned UPR CHOP act inactive, Jurkat NFkB inh inactive, 697 NFkB inh inactive, XBP1 UPR activ inactive and CHOP inhibitor inactive.
For CCOc1ccc(NS(=O)(=O)c2ccc(NS(C)(=O)=O)cc2)cc1 the results were UPR CHOP act inactive, Jurkat NFkB inh inactive, 697 NFkB inh inactive, XBP1 UPR activ inactive and CHOP inhibitor inactive.
For O=C(Cn1cnc2c(NCc3ccccc3)ncnc21)NCc1nc2ccccc2[nH]1 the results were UPR CHOP act inactive, 697 NFkB inh inactive and XBP1 UPR activ inactive.
For COc1ccc(/C=N/Nc2nnc(Cc3ccc(OC)c(OC)c3)c(=O)[nH]2)cc1OC the results were UPR CHOP act inactive, Jurkat NFkB inh inactive, 697 NFkB inh inactive, XBP1 UPR activ inactive and CHOP inhibitor inactive.
For C=CCNC(=O)CN(c1ccc(F)c(Cl)c1)S(C)(=O)=O the results were UPR CHOP act inactive, Jurkat NFkB inh inactive, 697 NFkB inh inactive, XBP1 UPR activ inactive and CHOP inhibitor 79.
For CC(C)CC(c1nnnn1CC1CCCO1)N1CCN(c2cccc(Cl)c2)CC1 (stereo not given) the results were UPR CHOP act inactive, Jurkat NFkB inh inactive, 697 NFkB inh inactive, XBP1 UPR activ inactive and CHOP inhibitor 83.0.
`Cc1ccc(Nc2nc(-c3cccs3)cs2)nc1` gave UPR CHOP act inactive, Jurkat NFkB inh inactive, 697 NFkB inh inactive, XBP1 UPR activ inactive and CHOP inhibitor inactive.
`OC(COc1ccccc1)Cn1c2ccccc2c2ccccc21` (stereo not given) gave UPR CHOP act inactive, Jurkat NFkB inh inactive, 697 NFkB inh inactive, XBP1 UPR activ inactive and CHOP inhibitor 88.8.
For COc1c2occc2c(OC)c2c(=O)cc(C(F)(F)C(F)(F)F)oc12 the results were UPR CHOP act inactive, Jurkat NFkB inh inactive, 697 NFkB inh inactive, XBP1 UPR activ inactive and CHOP inhibitor 83.
Screening C/C(=N/OC(=O)c1ccccc1)c1oc(C)nc1C returned UPR CHOP act inactive, Jurkat NFkB inh inactive, 697 NFkB inh inactive, XBP1 UPR activ inactive and CHOP inhibitor inactive.
Cc1ccccc1Nc1nc(-c2ccccc2)c(C(=O)Nc2cccnc2)s1 was read as UPR CHOP act inactive, Jurkat NFkB inh inactive, 697 NFkB inh inactive, XBP1 UPR activ inactive and CHOP inhibitor inactive.
For Nc1c(C(=O)NCc2ccccc2)c2nc3ccccc3nc2n1CCCN1CCOCC1 the results were UPR CHOP act inactive, Jurkat NFkB inh inactive, 697 NFkB inh inactive, XBP1 UPR activ inactive and CHOP inhibitor 102.
`Cc1[nH]c2ccccc2c1CN1CCc2ccccc2C1` gave UPR CHOP act inactive, Jurkat NFkB inh inactive, 697 NFkB inh inactive, XBP1 UPR activ inactive and CHOP inhibitor 91.2.
Oc1c(CN2CCN(c3ccccc3)CC2)cc(Br)c2cccnc12 was read as CHOP inhibitor 89.1.
For COc1ccc(NC(=O)C2CCCN(CCCc3ccccc3)C2)cc1OCC(C)C (stereo not given) the results were UPR CHOP act inactive, Jurkat NFkB inh inactive, 697 NFkB inh inactive and XBP1 UPR activ inactive.
`CCc1ccccc1NCC(=O)Nc1ccc(Cl)c(C(F)(F)F)c1` gave UPR CHOP act inactive, Jurkat NFkB inh inactive, 697 NFkB inh inactive, XBP1 UPR activ inactive and CHOP inhibitor 79.
`Oc1ccc(N=Nc2c(O)ccc3ccccc23)cc1` gave UPR CHOP act inactive, Jurkat NFkB inh inactive, 697 NFkB inh inactive, XBP1 UPR activ inactive and CHOP inhibitor 92.3.
`Cc1ccc(NC(=O)CNC(=O)Cc2cccc3ccccc23)c(O)c1` gave UPR CHOP act inactive, Jurkat NFkB inh inactive, 697 NFkB inh inactive and XBP1 UPR activ inactive.
For CCCCC(=NCCc1c(C)[nH]c2ccccc12)C1=C(O)CC(c2ccccc2)CC1=O (stereo not given) the results were UPR CHOP act inactive, Jurkat NFkB inh inactive, 697 NFkB inh inactive, XBP1 UPR activ inactive and CHOP inhibitor inactive.
For CC(=Nc1cccc(C)c1)c1sc2ccccc2c1O the results were UPR CHOP act inactive, Jurkat NFkB inh inactive, 697 NFkB inh inactive, XBP1 UPR activ inactive and CHOP inhibitor 77.
FC(F)(F)c1cccc(Cc2noc(CN3CCCCC3c3ccccn3)n2)c1 (stereo not given) was read as UPR CHOP act inactive, Jurkat NFkB inh inactive, 697 NFkB inh inactive, XBP1 UPR activ inactive and CHOP inhibitor 73.6.
`O=C(Nc1nc2ccccc2s1)C1CCN(S(=O)(=O)c2cc([N+](=O)[O-])ccc2Cl)CC1` gave UPR CHOP act inactive, Jurkat NFkB inh inactive, 697 NFkB inh inactive, XBP1 UPR activ inactive and CHOP inhibitor 83.
